Calls of active or inactive are those of the source. No cut-off for these calls is given here.

The results in this text go back to ChEMBL document CHEMBL4414568, “Development of Novel Irreversible Pyruvate Kinase M2 Inhibitors” (J Med Chem, 2019).

One series concerns PC-9. Kind of series: Antitumor activity against human PC9 cells xenografted in athymic nude mouse assessed as reduction in tumor growth at 10 mg/kg, ip administered once daily for 25 days measured post-last dose by caliper method. In kind it is functional, organism-based. In outline: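 Female nude mice, 6 weeks old, given s.c. 1 × 10^6 PC-9 cells in Matrigel (1:1). From day 7, once-daily i.p. vehicle or 10 mg/kg compound in sterile water with 0.5% methylcellulose and 0.1% Tween-80, n = 8 per group, for 25 days. Tumor volume and body weight followed, tumors weighed at end.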

The subject of another series is Mus musculus. Kind of series: In vivo inhibition of PKM2 in human PC9 cells xenografted in athymic nude mouse assessed as reduction in beta-catenin expression at 10 mg/kg, ip administered once daily for 25 days measured post-last dose by Western blot analysis. The series is classed as functional, organism-based. The method in brief:
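Tumors from PC-9 xenograft nude mice given 10 mg/kg i.p. daily or vehicle for 25 days (n = 8 per group) were lysed for Western blots of PKM2, EGFR, Stat3 and β-catenin. Bands quantified by ImageJ and normalized to GAPDH.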

The target of series [1] is T1, Pyruvate kinase PKM (Homo sapiens, UniProt P14618). In words: Inhibition of PKM2 in human PC9 cells assessed as down regulation of EGFR expression incubated for 24 hrs by Western blot analysis. In kind it is cell-based. The method in brief:
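PC-9 cells seeded at 5 × 10^5 cells/mL; after 24 h given 0–1 µM compound or DMSO for 24 h. Lysates run on 10% SDS-PAGE, transferred to nitrocellulose, probed for PKM2, EGFR, p-STAT3, STAT3, p-β-catenin, β-catenin and β-actin with HRP secondaries, ECL detection.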
Target sequence in this assay (P14618 2-531 limits assumed): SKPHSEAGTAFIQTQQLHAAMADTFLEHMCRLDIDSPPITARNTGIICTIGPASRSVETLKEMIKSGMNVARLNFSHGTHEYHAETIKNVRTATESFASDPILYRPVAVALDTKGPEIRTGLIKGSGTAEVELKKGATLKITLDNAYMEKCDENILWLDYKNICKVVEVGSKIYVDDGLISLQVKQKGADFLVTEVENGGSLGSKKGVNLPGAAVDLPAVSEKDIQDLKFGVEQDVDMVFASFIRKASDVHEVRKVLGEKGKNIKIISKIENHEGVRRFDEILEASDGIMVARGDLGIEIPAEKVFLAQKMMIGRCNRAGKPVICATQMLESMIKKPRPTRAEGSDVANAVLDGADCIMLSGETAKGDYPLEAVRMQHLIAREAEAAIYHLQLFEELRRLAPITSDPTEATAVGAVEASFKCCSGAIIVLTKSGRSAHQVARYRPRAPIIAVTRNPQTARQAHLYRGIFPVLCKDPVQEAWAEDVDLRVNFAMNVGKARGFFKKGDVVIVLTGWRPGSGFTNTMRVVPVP

The subject of the next series is NCI-H157. Kind of series: Antiproliferative activity against human NCI-H157 cells expressing wild type EGFR assessed as reduction in cell viability incubated for 24 hrs by MTT assay. The note with it: NCI-H157, 24 h. The series is classed as functional, cell-based. The method in brief: (§1)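 Cells seeded at 3,500 per well in 10% FBS and left overnight, then exposed to test agent or vehicle in 5% FBS for 24 h. MTT added for 1 h, then medium swapped for DMSO and absorbance read at 560 nm. Viability given as percent of vehicle-treated control. Run in triplicate.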

A further series concerns NCI-H460. Kind of series: Antiproliferative activity against human H460 cells expressing wild type EGFR assessed as reduction in cell viability incubated for 24 hrs by MTT assay. In kind it is functional, cell-based. Particulars: NCI-H460, 24 h. The method in brief: as §1
Series [2] has as its target Alpha-enolase (Homo sapiens) (UniProt P06733). Kind of series: Binding affinity to ENOA in human PC9 cells incubated for 1 hr by ABPP-SILAC assay. The series is classed as cell-based. In outline: (§2)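 PC-9 cells passaged at least six times in SILAC DMEM with 10% dialyzed FBS plus 100 µg/mL light or 13C/15N-labeled Arg/Lys. Heavy cells got ABPP probe (1 µM) and light cells DMSO, 1 h at 37 °C. Cells mixed 1:1, sonicated, spun at 100,000g, protein normalized to 1 mg/mL. Click biotin-azide, streptavidin bead pulldown 16 h at 4 °C, SDS-PAGE, on-bead trypsin digestion, LC-MS/MS.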

Series [3] deals with T1, Pyruvate kinase PKM. In words: Inhibition of recombinant human N-terminal His-tagged PKM1 expressed in Escherichia coli at 0.125 to 0.5 uM using PEP as substrate incubated for 20 mins by OxiRed probe-based colorimetric analysis. The method in brief:
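Recombinant PKM1 or PKM2 incubated with compound at room temperature for 20 min. Remaining activity measured by the same colorimetric kit: PEP + […], PK then pyruvate oxidase, H2O2 read-out. n = 3.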
Target sequence in this assay (P14618 whole entry): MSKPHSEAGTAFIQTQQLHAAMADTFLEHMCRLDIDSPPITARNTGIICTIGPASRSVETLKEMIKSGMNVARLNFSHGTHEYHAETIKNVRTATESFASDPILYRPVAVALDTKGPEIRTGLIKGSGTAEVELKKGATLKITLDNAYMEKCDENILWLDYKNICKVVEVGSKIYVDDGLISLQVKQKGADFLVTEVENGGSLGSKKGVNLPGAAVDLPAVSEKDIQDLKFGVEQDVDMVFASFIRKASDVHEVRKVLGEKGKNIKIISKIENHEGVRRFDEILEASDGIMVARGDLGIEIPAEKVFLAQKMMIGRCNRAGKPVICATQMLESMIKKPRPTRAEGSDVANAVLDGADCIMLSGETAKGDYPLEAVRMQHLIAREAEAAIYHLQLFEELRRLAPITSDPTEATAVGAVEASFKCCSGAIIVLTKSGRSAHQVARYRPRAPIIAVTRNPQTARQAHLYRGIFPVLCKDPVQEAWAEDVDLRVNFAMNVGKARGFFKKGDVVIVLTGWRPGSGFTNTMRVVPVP

In series [4] the target is T1, Pyruvate kinase PKM. Kind of series: Inhibition of PKM2 in human PC9 cells assessed as decrease in extracellular acidification rate preincubated for 4 hrs followed by glucose/oligomycin/2-DG addition and measured after 1 hr by seahorse XFe96 analyser based assay. The series is classed as cell-based. The method in brief: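 PC-9 cells, 5 × 10^4 per well, seeded 24 h ahead, then treated with DMSO or compound at 0.25, 0.5 or 1 µM for 4 h at 37 °C. Cells held 1 h without CO2 in glycolysis medium. Seahorse glycolysis stress test with serial injections of 10 mM glucose, oligomycin and 50 mM 2-DG; ECAR and OCR recorded together. Six wells per point.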
Target sequence in this assay (P14618 2-531 limits assumed): as the sequence (P14618 2-531 limits assumed) above

For series [5], the target named is T2, Phosphoglycerate kinase 1 (Homo sapiens) (UniProt P00558).
T2 sequence (whole entry): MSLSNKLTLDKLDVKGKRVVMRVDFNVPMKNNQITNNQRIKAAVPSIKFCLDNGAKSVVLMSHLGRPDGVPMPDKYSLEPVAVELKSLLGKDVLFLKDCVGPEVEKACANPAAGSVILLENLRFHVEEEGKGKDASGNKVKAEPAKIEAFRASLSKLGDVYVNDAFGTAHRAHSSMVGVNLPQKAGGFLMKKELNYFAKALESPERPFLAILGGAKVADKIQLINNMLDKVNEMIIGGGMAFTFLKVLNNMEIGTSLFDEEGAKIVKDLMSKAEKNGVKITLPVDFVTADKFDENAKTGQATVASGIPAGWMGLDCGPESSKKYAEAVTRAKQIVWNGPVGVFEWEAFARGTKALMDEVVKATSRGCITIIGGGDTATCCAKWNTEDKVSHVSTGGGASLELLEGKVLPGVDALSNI
In words: Binding affinity to PGK1 in human PC9 cells incubated for 1 hr by ABPP-SILAC assay. In kind it is cell-based. In outline:
as §2

The target in series [6] is T1, Pyruvate kinase PKM. In words: Binding affinity to recombinant human N-terminal His6-tagged PKM2 expressed in Escherichia coli BL21 (DE3) assessed as Cys317-adduct formation by NanoLC-MS/MS analysis. In outline:
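In-house His-tag PKM2 from E. coli BL21(DE3), purified by Ni-NTA then Superdex 200, treated with compound. Reduced with 30 mM DTT at 37 °C for 1 h, alkylated with 30 mM iodoacetamide for 1 h in the dark, trypsin 1:30 w/w overnight at 37 °C. Digests from 6 experiments pooled, 48 nanoLC-MS/MS runs in data-dependent mode, Orbitrap MS1.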
Target sequence in this assay (P14618 2-531 limits assumed): as the sequence (P14618 2-531 limits assumed) above

Sequence of Alpha-enolase (Homo sapiens) (P06733 whole entry): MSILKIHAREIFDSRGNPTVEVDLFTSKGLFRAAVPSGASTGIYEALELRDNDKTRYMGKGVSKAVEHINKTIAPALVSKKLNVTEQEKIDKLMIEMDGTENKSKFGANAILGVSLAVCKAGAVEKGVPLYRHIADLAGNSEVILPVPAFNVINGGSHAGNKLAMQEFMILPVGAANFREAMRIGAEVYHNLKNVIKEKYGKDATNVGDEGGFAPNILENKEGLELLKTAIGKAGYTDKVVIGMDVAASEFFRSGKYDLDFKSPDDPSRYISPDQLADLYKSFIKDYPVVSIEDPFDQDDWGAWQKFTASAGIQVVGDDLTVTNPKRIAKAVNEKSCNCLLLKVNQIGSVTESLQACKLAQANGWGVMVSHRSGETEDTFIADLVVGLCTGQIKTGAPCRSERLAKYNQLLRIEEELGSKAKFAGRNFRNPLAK

In the case of `C#CC(=O)Nc1ccc(-n2nc(CCC(=O)NC)cc2-c2ccc(-c3ccc(C(F)(F)F)cc3)cc2)cc1`, the outcome (with PC-9; in [2]; in [5]; at Pyruvate kinase PKM [6]) was Active. In addition, in the series with Mus musculus, the inhibition result was “Active”. The inhibition result at Pyruvate kinase PKM [1] and on Pyruvate kinase PKM [4] was “Dose-dependent effect” throughout. For the same molecule, the IC50 was above 2000 nM in the series on NCI-H157 and 1500 nM in the series on NCI-H460. Also, the “inhibition (INH)” value on Pyruvate kinase PKM [3] is listed as “Not Active”.
